The values below come from PMC11808297 (RSC Advances, 2025).

One data set relates to PLC/PRF/5. Kind of data set: Anti-proliferation assay. It counts as cell-based. The following applies: Homo sapiens, PLC-PRF-5, 48 h, read-out: IC50 against proliferation, PLC/PRF/5. A digest of the protocol: (§1)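 Cells thawed, grown in RPMI 1640 + 10% FBS at 37 °C, 5% CO2; used in log phase. Seeded 10 000–12000 cells/well, after 4 h test compound added at working concentrations 0.16/0.8/4/20/100 μmol L−1 in complete medium. MTT (5 mg mL−1) added for 4 h, formazan dissolved in DMSO, absorbance at 570 nm.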

In a further data set the test system is HEL. Kind of data set: Anti-proliferation assay. It is filed as cell-based. Conditions: Homo sapiens, 48 h, read-out: IC50 against proliferation, HEL. The essentials: as §1
For another data set, the system named is MDA-MB-231. Put plainly: Anti-proliferation assay. Conditions: Homo sapiens, MDA-MB-231, 48 h, read-out: IC50 against proliferation, MDA-MB-231. It counts as cell-based. A digest of the protocol: as §1
The subject of a further data set is HuH7. Put plainly: Anti-proliferation assay. It counts as cell-based. Conditions: Homo sapiens, Huh-7, 48 h, read-out: IC50 against proliferation, HuH7. The essentials:
as §1

The next data set relates to HEPG2. Kind of data set: Anti-proliferation assay. It counts as cell-based. Conditions: Homo sapiens, HepG2, 48 h, read-out: IC50 against proliferation, HEPG2. A digest of the protocol: as §1
Another data set concerns K562. Kind of data set: Anti-proliferation assay. It counts as cell-based. The following applies: Homo sapiens, K562, 48 h, read-out: IC50 against proliferation, K562. A digest of the protocol:
as §1

In another data set the test system is rat thoracic aorta ring. Put plainly: Rat aortic ring assay. The following applies: 5 μM, 9 days. A digest of the protocol:
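Thoracic aortas from 8–10 week-old male SD rats, cleaned of fibroadipose tissue, cut into 1 mm rings, embedded between Matrigel layers. Test compound in M199 added; cultured at 37 °C, 5% CO2 for 9 days with medium plus compound renewed every three days. Micro-vessels imaged by inverted microscope at 100×.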

Data set [1] in a line: Metabolic stability in mouse liver microsomes. It counts as in vitro ADME. The following applies: for CLint(liver): NADPH; for Remaining (NCF = 60 min): no co-factor. The essentials:
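CD-1 mouse liver microsomes in 100 mM potassium phosphate buffer, preincubated 10 min at 37 °C with NADPH (1 mM final) or without co-factor. Test compound spiked to 1 μM final; testosterone positive control. Sampled at 5, 15, 30, 45, 60 min, quenched in cold acetonitrile with tolbutamide/labetalol IS, LC-MS/MS. T1/2 and CLint from first-order kinetics.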
A general note: Microsomes from liver hold many membrane-bound enzymes, among them those of drug oxidation.

Data set [2] is described as follows: Stability in simulated gastric fluid. It counts as in vitro ADME. The following applies: 2 μM, 37 °C, pH 1.20, up to 24 h. The essentials: (§2)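 Test compound at 2 μM final in simulated gastric fluid (NaCl, pepsin, HCl; pH 1.20) or simulated intestinal fluid (KH2PO4, pancreatin; pH 6.8), shaken at 37 °C, 600 rpm. At 0, 1, 2, 6, 24 h quenched with cold acetonitrile containing tolbutamide/labetalol IS, centrifuged 4 °C; remaining compound by LC/MS/MS peak area ratio analyte/IS, C18 column.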

A further data set concerns the target T1, APN from porcine kidney (Sus scrofa, UniProt P15145).
T1 sequence (P15145 1-963): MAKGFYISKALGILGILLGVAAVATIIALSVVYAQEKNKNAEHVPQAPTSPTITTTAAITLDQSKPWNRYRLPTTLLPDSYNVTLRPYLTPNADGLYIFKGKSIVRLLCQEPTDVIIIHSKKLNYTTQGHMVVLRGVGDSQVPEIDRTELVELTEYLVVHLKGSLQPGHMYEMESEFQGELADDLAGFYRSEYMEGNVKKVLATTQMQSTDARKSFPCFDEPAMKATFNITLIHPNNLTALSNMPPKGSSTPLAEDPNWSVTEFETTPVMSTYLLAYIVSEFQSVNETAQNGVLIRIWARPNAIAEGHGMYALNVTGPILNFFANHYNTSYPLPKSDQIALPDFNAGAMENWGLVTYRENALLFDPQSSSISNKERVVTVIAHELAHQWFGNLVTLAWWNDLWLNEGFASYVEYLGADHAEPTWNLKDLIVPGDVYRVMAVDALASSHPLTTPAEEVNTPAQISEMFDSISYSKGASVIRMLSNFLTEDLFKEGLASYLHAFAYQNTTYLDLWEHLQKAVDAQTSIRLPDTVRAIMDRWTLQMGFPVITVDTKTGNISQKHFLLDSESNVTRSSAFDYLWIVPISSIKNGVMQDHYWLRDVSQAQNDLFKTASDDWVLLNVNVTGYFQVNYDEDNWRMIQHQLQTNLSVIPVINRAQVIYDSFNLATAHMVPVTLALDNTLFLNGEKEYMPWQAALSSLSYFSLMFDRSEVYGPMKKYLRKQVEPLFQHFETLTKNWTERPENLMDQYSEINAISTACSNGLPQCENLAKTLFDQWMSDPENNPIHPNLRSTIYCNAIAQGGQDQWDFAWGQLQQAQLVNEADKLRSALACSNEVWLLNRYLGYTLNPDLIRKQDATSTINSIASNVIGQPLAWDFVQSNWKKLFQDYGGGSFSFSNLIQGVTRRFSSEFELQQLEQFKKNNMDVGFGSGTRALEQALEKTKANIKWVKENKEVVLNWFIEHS
Kind of data set: APN inhibition assay. It counts as biochemical.

A short description of data set [3]: In vivo PK study in Sprague Dawley rats. The following applies: male, rat, plasma. The essentials: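 Male SD rats, 180–220 g, acclimatised one week, fasted 12 h. Single dose i.v. infusion (jugular vein cannula sampling) or oral; blood taken predose and to 24 h (i.v. from 0.083 h, oral from 0.25 h). Plasma by centrifugation, stored −20 °C, LC-MS/MS quantitation.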

Data set [4] deals with human umbilical vein endothelial cells (HUVECs). Put plainly: HUVEC tubular structure formation assay. It is filed as cell-based. Conditions: 5 μM, 4 h on Matrigel.
The nature of data set [5]: Stability in simulated intestinal fluid. It is filed as in vitro ADME. The following applies: 2 μM, 37 °C, pH 6.8, up to 24 h. The essentials: as §2
Where [6] appears, read: mouse liver microsomes, 1 μM, 60 min.

Turning to `CC(C)C[C@H](NC(=O)[C@@H](O)[C@H](N)Cc1ccccc1)C(=O)O` [Bestatin, reference compound], the IC50 with PLC/PRF/5, with HEL, in the data set on MDA-MB-231, with HuH7, in the data set on HEPG2 and with K562 was greater than 100 µM throughout.

Consider `CC(C)C[C@H](NC(=O)NCc1cn(-c2ccccc2C(=O)OCn2cc(F)c(=O)[nH]c2=O)nn1)C(=O)NO` [Compound 3, (5-fluoro-2,4-dioxo-3,4-dihydropyrimidin-1(2H)-yl)methyl (S)-2-(4-((3-(1-(hydroxyamino)-4-methyl-1-oxopentan-2-yl)ureido)methyl)-1H-1,2,3-triazol-1-yl)benzoate], for which the IC50 was greater than 100 µM with PLC/PRF/5; 0.5 ± 0.29 µM against APN from porcine kidney; 47.2 ± 19.3 µM in the data set with HEL; greater than 100 µM in the data set on MDA-MB-231; greater than 100 µM in the data set on HuH7; greater than 100 µM with HEPG2. For the same molecule, in the data set on K562, the IC50 worked out at 25.6 ± 12.3 µM. Further, the “Effect on micro-vessel growth of rat aortic ring” value with rat thoracic aorta ring is “could prevent the micro-vessel growth”. The half-life (as a rule, the time needed for the level to fall by half in the phase considered) at 1 μM in data set [1] (CD-1, mouse, liver microsomes) is 94.9 min. In addition, the intrinsic metabolic clearance (microsomal CLint) (usually a measure of how fast metabolising enzymes remove a compound, apart from limits set by blood flow) at 1 μM in data set [1] (CD-1, mouse, liver microsomes) amounted to 14.6 µL/min/mg. Further, the “CLint(liver)” value in data set [1] (mouse liver microsomes, 1 μM) stood at 57.8 mL/min/kg. Further, the “Remaining (NCF = 60 min)” value in [1] (setting [6]) is recorded as 80.1%. In addition, the “Remaining (T = 60 min)” value in data set [1] (mouse liver microsomes, 1 μM, with NADPH, 60 min) was 69.4%. Moreover, the “Stability in simulated gastric fluid” value in data set [2] is reported as “very stable”. In addition, the “APN inhibitory activity, fold more potent than bestatin” value on APN from porcine kidney (vs positive control bestatin) is given as “over 8 fold”. Further, the Tmax (commonly the time at which the peak concentration occurs) was 5 min in data set [3] (iv, 10 mg/kg) and 25 ± 8.64 min in data set [3] (po, 50 mg/kg). In addition, the clearance (in general, the rate of elimination divided by the concentration) in data set [3] (iv, 10 mg/kg) was 12.3 mL/min/kg. Also, the half-life was 52 ± 23.2 min in [3] (iv, 10 mg/kg) and 266 ± 246 min in data set [3] (po, 50 mg/kg). Also, in [3] (po, 50 mg/kg), the AUC(0-inf) (usually the area under the concentration-time curve extrapolated to infinity) turned out to be 510 ± 99.3 ng·h/mL. Also, in [3] (po, 50 mg/kg), the AUC(0-t) (as a rule, the area under the concentration-time curve up to a stated or last time point) amounted to 484 ± 119 ng·h/mL. For the same molecule, in data set [3] (po, 50 mg/kg), the concentration peaked (Cmax) at 337 ± 158 ng/mL. For the same molecule, the “Effect on HUVEC capillary tube formation” value in [4] is “could inhibit the capillary tube formation”. The “Stability in simulated intestinal fluid” value in data set [5] is listed as “slowly cleaved”.

On to `C[C@]12CC[C@H]3[C@@H](CCC4=CC(=O)CC[C@@]43C)[C@@H]1CC[C@@H]2O` [Testosterone, reference compound], for which, in data set [1] (mouse liver microsomes, 1 μM), the “CLint(liver)” value is 998.5 mL/min/kg. Moreover, in data set [1] (setting [6]), the “Remaining (NCF = 60 min)” value is given as 91.0%.
